ChEMBL document CHEMBL3091335, “Design and synthesis of potent and selective P2X₃ receptor antagonists derived from PPADS as potential pain modulators” (Eur J Med Chem, 2013)
The source made the active and inactive calls. No cut-off for these calls is given here.

How the values were obtained:
P2X purinoceptor 1 [1] = biological target: T1, P2X purinoceptor 1 (Mus musculus, UniProt P51576); assay: Antagonist activity at mouse P2X1 receptor
T1 sequence (P51576 whole entry): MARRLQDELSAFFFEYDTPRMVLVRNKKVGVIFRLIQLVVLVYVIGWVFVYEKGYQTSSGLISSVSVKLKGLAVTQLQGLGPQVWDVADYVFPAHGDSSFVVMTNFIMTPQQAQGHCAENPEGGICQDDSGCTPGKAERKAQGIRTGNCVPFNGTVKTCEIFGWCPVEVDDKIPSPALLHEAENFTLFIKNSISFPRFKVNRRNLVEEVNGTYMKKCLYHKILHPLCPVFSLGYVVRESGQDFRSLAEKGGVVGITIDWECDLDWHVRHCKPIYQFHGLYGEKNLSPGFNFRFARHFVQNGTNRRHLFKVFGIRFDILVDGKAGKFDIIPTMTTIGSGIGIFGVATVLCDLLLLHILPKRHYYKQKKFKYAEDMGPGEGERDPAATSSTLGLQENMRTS

[2] = biological target: T2, P2X purinoceptor 7 (Homo sapiens) (UniProt Q99572); assay: Antagonist activity at human P2X7 receptor expressed in HEK293 cells assessed as inhibition of BzATP-induced accumulation of ethidium+ at 10 uM after 120 mins by fluorescence assay relative to control; type: cell-based
T2 sequence (whole entry): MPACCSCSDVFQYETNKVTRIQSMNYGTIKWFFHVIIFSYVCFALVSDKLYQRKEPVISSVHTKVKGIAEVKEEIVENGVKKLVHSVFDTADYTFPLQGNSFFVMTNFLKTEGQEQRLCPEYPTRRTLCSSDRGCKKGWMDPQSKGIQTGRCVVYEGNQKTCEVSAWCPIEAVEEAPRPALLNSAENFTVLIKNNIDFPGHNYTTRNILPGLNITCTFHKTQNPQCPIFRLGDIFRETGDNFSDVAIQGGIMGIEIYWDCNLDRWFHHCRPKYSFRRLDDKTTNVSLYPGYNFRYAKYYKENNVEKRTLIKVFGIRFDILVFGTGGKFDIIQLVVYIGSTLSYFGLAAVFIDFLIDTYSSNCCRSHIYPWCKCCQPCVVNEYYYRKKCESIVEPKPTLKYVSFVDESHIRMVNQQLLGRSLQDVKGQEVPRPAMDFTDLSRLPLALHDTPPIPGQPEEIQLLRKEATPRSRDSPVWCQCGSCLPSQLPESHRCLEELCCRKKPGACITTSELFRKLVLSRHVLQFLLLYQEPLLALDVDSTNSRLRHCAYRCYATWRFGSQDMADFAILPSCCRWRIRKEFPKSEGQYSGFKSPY
How it was run: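 HEK293 cells expressing hP2X7 were grown in DMEM with 10% FBS at 37 °C under 5% CO2, harvested with trypsin/EDTA and resuspended at 2.5 × 10⁶ cells/mL in KCl/glucose/EDTA/HEPES buffer (pH 7.4) with ethidium bromide. Cells were plated at 2 × 10⁵ cells/well with BzATP and incubated at 37 °C for 120 min. Fluorescence was read at ex 530/em 590 nm; mean ± SEM, n≥3.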

[3] = biological target: T3, P2X purinoceptor 3 (Homo sapiens) (UniProt P56373); assay: Antagonist activity at recombinant human P2X3 receptor expressed in Xenopus oocytes assessed as inhibition of ATP-induced ion current at 10 uM preincubated for 20 mins followed by ATP addition by two-electrode voltage clamp assay relative to control; type: cell-based
T3 sequence (whole entry): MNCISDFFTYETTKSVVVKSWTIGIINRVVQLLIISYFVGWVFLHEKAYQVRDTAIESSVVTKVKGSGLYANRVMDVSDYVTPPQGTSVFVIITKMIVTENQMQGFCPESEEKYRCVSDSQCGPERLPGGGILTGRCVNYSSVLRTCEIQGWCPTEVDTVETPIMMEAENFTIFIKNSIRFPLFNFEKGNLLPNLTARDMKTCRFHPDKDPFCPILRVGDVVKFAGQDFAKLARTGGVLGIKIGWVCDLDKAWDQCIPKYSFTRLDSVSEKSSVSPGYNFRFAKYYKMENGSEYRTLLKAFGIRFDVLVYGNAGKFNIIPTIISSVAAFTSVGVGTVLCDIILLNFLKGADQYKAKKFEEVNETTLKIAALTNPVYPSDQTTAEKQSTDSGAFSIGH
How it was run: (§1)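 Defolliculated Xenopus oocytes were injected with mP2X1 or hP2X3 cRNA (40 nL), held 24 h at 18 °C in Barth's solution, then stored at 4 °C for up to 12 days. Two-electrode voltage clamp was run at Vh −70 mV in HEPES/BaCl2 buffer at pH 7.5. ATP was superfused for 60–120 s with 20 min washout. Currents were normalized to the ATP response, giving % inhibition or IC50 from inhibition curves; mean ± SEM, n≥3.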

[4] = biological target: T4, P2X purinoceptor 1 (Mus musculus) (UniProt P51576); assay: Antagonist activity at recombinant mouse P2X1 receptor expressed in Xenopus oocytes assessed as inhibition of ATP-induced ion current at 10 uM preincubated for 20 mins followed by ATP addition by two-electrode voltage clamp assay relative to control; type: cell-based; how it was run: as §1
T4 sequence (whole entry): T1 sequence (P51576 whole entry)

P2X purinoceptor 3 = biological target: T5, P2X purinoceptor 3 (Homo sapiens, UniProt P56373); assay: Antagonist activity at recombinant human P2X3 receptor expressed in Xenopus oocytes assessed as inhibition of ATP-induced ion current preincubated for 20 mins followed by ATP addition by two-electrode voltage clamp assay; type: cell-based; how it was run: as §1
T5 sequence (P56373 whole entry): T3 sequence (whole entry)

P2X purinoceptor 1 [5] = biological target: T1, P2X purinoceptor 1; assay: Antagonist activity at recombinant mouse P2X1 receptor expressed in Xenopus oocytes assessed as inhibition of ATP-induced ion current preincubated for 20 mins followed by ATP addition by two-electrode voltage clamp assay; type: cell-based; how it was run: as §1
[6] = biological target: T6, P2X2/P2X3 receptor (Rattus norvegicus) (UniProt P49653+P49654); assay: Antagonist activity at recombinant rat P2X2/3 receptor expressed in Xenopus oocytes assessed as inhibition of ATP-induced ion current at 1 uM preincubated for 15 mins followed by ATP addition by two-electrode voltage clamp assay relative to control; type: cell-based
[7] = Antinociceptive activity in rat spinal dorsal horn assessed as inhibition of electrically-stimulated long term potentiation at 20 uM by Di-4-ANEPPS dye-based assay relative to control; type: functional; details: Dorsal horn of spinal cord
How it was run: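 Ex vivo rat spinal cord slices (0.5 mm) loaded with voltage-sensitive dye Di-4-ANEPPS; optical signal in dorsal horn monitored before and after LTP induction by 2 Hz electrical stimulation (0.5 msec pulse) for 2 min. Expressed as % inhibition of LTP with compound treatment; means ± SD of 4 samples; pregabalin positive control.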

[8] = biological target: T6, P2X2/P2X3 receptor (Rattus norvegicus); assay: Antagonist activity at recombinant rat P2X2/3 receptor expressed in Xenopus oocytes assessed as inhibition of ATP-induced ion current at 100 nM preincubated for 15 mins followed by ATP addition by two-electrode voltage clamp assay relative to control; type: cell-based
[9] = biological target: T3, P2X purinoceptor 3 (Homo sapiens); assay: Antagonist activity at recombinant human P2X3 receptor expressed in Xenopus oocytes assessed as inhibition of ATP-induced ion current at 1 uM preincubated for 15 mins followed by ATP addition by two-electrode voltage clamp assay relative to control; type: cell-based
[10] = biological target: T3, P2X purinoceptor 3 (Homo sapiens); assay: Antagonist activity at recombinant human P2X3 receptor expressed in Xenopus oocytes assessed as inhibition of ATP-induced ion current at 100 nM preincubated for 15 mins followed by ATP addition by two-electrode voltage clamp assay relative to control; type: cell-based

Row | SMILES | inhibition [2] | inhibition [3] | inhibition [4] [%] | IC50 (P2X purinoceptor 3) [nM] | other results
1 | Cc1nc(/N=N/c2ccc(S(=O)(=O)O)cc2S(=O)(=O)O)c(COP(=O)(O)O)c(C=O)c1O |  |  |  |  | IC50 (P2X purinoceptor 1 [1]): 99 nM
2 | CC(=O)c1c(O)c(C)nc(CCc2ccccc2)c1C(=O)O | inactive | 37.3% | 47.9 |  | 
3 | Cc1nc(Cc2cccc(Oc3ccccc3)c2)c(C(=O)O)c(C(=O)O)c1O | inactive |  | 41.8 | 474 | 
4 | Cc1nc(Cc2cccc(Oc3ccccc3)c2)c2c(c1O)C(O)OC2=O (configuration not stated) | 27.1% |  | 45 | 652 | 
5 | Cc1nc(Cc2cccc3ccccc23)c(C(=O)O)c(C(=O)O)c1O | inactive |  | 48.7 | 1250 | 
6 | COc1ccccc1CCc1nc(C)c(O)c(C(C)=O)c1C(=O)O | inactive | 6.3% | 11.4 |  | 
7 | Cc1nc(Cc2ccc(Oc3ccccc3)cc2)c(C(=O)O)c(C(=O)O)c1O | inactive |  | 40 | 1050 | 
8 | Cc1nc(CC(c2ccccc2)c2ccccc2)c(C(=O)O)c(C(=O)O)c1O | inactive |  | 42 | 824 | 
9 | Cc1nc(Cc2cccc3ccccc23)c(CCC(=O)O)c(C=O)c1O | 43.4% |  |  | 636 | 
10 | COc1ccccc1CCc1nc(C)c(O)c(C(=O)O)c1C(=O)O | inactive | 34.5% | 49.8 |  | 
11 | Cc1nc(Cc2cccc3ccccc23)c(/C=C/C(=O)O)c(C=O)c1O | 48.4% |  | 22 | 145 | 
12 | COc1cccc(CCc2nc(C)c(O)c(C(C)=O)c2C(=O)O)c1 | inactive | 15.8% | 29.9 |  | 
13 | Cc1nc(NC(=O)c2cccc(Oc3ccccc3)c2)c(C(=O)O)c(C(=O)O)c1O | inactive |  |  | 928 | 
14 | Cc1cc(C(=O)O)c(C(=O)O)c(NC(=O)c2ccccc2)n1 | inactive | inactive |  |  | 
15 | CC(=O)c1c(O)c(C)nc(/C=C/c2ccccc2)c1C(=O)O | inactive | 27.4% | 52.4 |  | 
16 | Cc1nc(CCc2ccccc2)c(C(=O)O)c(C(=O)O)c1O | inactive |  |  | 797 | IC50 (P2X purinoceptor 1 [5]): 645 nM
17 | Cc1nc(Cc2cccc(Oc3ccccc3)c2)c(CCC(=O)O)c(C(=O)O)c1O | inactive |  | 31.7 | 638 | 

Row | SMILES | inhibition [2] | inhibition [3] | inhibition [4] [%] | IC50 (P2X purinoceptor 3) [nM] | other results
18 | Cc1nc(Cc2cccc3ccccc23)c2c(c1O)C(O)OC2=O (configuration not stated) | 14.8% |  |  | 856 | 
19 | COc1ccc(CCc2nc(C)c(O)c(C(=O)O)c2C(=O)O)cc1 | inactive |  |  | 460 | IC50 (P2X purinoceptor 1 [5]): 446 nM
20 | Cc1nc(Cc2cccc(Oc3ccccc3)c2)c(/C=C/C(=O)O)c(C(=O)O)c1O | inactive |  | 33.7 | 377 | 
21 | COc1cccc(CCc2nc(C)c(O)c(C(=O)O)c2C(=O)O)c1 | inactive | 45.5% | 52.4 |  | 
22 | Cc1nc(CCc2ccc(C(=O)O)cc2)c(C(=O)O)c(C(=O)O)c1O | inactive |  |  | 458 | IC50 (P2X purinoceptor 1 [5]): 267 nM
23 | Cc1nc(Cc2ccccc2Oc2ccccc2)c(C(=O)O)c(C(=O)O)c1O | inactive |  | 49.6 | 2930 | 
24 | Cc1nc(Cc2ccccc2)c(C(=O)O)c(C(=O)O)c1O | inactive | 31.4% | 54.2 |  | 
25 | Cc1nc(CCc2cccc(Oc3ccccc3)c2)c(C(=O)O)c(C(=O)O)c1O | inactive |  | 38.3 | 587 | 
26 | Cc1nc(-c2cccc(Oc3ccccc3)c2)c(C(=O)O)c(C(=O)O)c1O | inactive |  | 49.7 | 3300 | 
27 | Cc1nc(Cc2cccc(Oc3ccccc3)c2)c(/C=C/C(=O)O)c(C=O)c1O | 15.1% |  | 18.3 | 60 | inhibition [6]: 70.8%; inhibition at 20 µM [7]: 65%; inhibition [8]: 49.2%; inhibition [9]: 77.4%; inhibition [10]: 59.7%
28 | CC(=O)c1c(O)c(C)nc(Cc2ccccc2)c1C(=O)O | inactive | 18.3% | 44.2 |  | 
29 | Cc1nc(COCc2ccccc2)c(C(=O)O)c(C(=O)O)c1O | inactive | 23.1% |  |  | 
30 | Cc1nc(/C=C/c2ccccc2)c(C(=O)O)c(C(=O)O)c1O | inactive |  |  | 920 | IC50 (P2X purinoceptor 1 [5]): 768 nM
31 | Cc1nc(NC(=O)c2ccccc2)c(C(=O)O)c(C(=O)O)c1O | inactive |  |  | 723 | 
32 | COc1ccc(CCc2nc(C)c(O)c(C(C)=O)c2C(=O)O)cc1 | inactive | 42.2% | 52 |  | 
33 | Cc1nc(Cc2cccc(Oc3ccccc3)c2)c(CCC(=O)O)c(C=O)c1O | 10.2% |  | 23 | 366 | 
34 | CC(C)C[C@H](CN)CC(=O)O [PREGABALIN] |  |  |  |  | inhibition at 20 µM [7]: 31%
